Experimental findings from ChEMBL document CHEMBL3817787, “Lead Optimization of 2-Phenylindolylglyoxylyldipeptide Murine Double Minute (MDM)2/Translocator Protein (TSPO) Dual Inhibitors for the Treatment of Gliomas” (J Med Chem, 2016) are described below.

Data set [1] in a line: Growth inhibition of human U87MG cells at 50 uM after 72 hrs by MTS assay relative to control. Type of data set: functional, U-87MG ATCC. Conditions: U-87 MG, read-out: GI. Summed up: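 U87MG cells were exposed to temozolomide (50 µM) alone or combined with 100 nM dual inhibitor for at least 72 h. Viability was measured and expressed as reduction relative to untreated control.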

The next data set concerns the target Translocator protein (Rattus norvegicus, UniProt P16257). Nature of the data set: (§1) Displacement of [3H]PK11195 from TSPO in rat kidney mitochondrial membrane after 90 mins by liquid scintillation counting method. Type of data set: cell membranes. Summed up:
(§2)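 TSPO binding by radioligand displacement of the TSPO-selective [3H]PK11195 across a concentration range; Ki derived.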

Data set [2] concerns the target Translocator protein (Rattus norvegicus) (UniProt P16257). Described as §1. It counts as cell membranes. Summed up: as §2
The species entered for a further data set is Homo sapiens. Nature of the data set: Growth inhibition of human U87MG-derived CSC at 100 uM after 7 days by MTS assay relative to control. It counts as functional. Summed up:
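Glioma CSC viability measured after 24 h and after prolonged (seven-day) exposure, at concentrations up to 100 µM; CSC depletion expressed versus control.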

The subject of a further data set is T98G. Nature of the data set: Growth inhibition of human T98G cells expressing p53 mutant after 48 hrs by MTS assay relative to control. It counts as functional. Summed up: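 Wild-type p53 U87MG and U343MG cells and mutant-p53 T98G cells were treated with a range of compound concentrations, using the same protocol for each line. Viability was read by MTS assay, and the 48 h treatment with 100 nM–10 µM is stated for U87MG. Results are given as percent inhibition or viable cells versus control, with IC50 taken from concentration–response curves.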

The nature of data set [3]: Antiproliferative activity against human U87MG cells expressing wild type p53 after 48 hrs by MTS assay. Conditions: U-87 MG.
Data set [4] in a line: Antiproliferative activity against human U343MG cells expressing wild type p53 after 48 hrs by MTS assay. The following applies: U-343MG.
Data set [5] can be described thus: Antiproliferative activity against human MSC at 10 uM after 48 hrs by MTS assay. Summed up: (§3)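 Non-tumoural human mesenchymal stem cells exposed to 100 nM-10 µM for 48 h; viability read by MTS assay.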
A short description of data set [6]: Antiproliferative activity against human MSC at 0.01 to 10 uM after 48 hrs by MTS assay. The following applies: in the assay text read “0.1 to 10 uM” for “0.01 to 10 uM”. Summed up:
as §3

The source made the active and inactive calls. The calls are words filed in the database; no cut-off is given here.

Sequence of Translocator protein (P16257 whole entry, looked up): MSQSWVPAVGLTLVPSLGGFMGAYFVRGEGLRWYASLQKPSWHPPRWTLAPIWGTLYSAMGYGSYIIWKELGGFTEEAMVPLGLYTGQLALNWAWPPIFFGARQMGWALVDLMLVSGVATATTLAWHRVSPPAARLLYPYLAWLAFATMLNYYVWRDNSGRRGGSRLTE
Sequence of Translocator protein (Rattus norvegicus) (P16257 whole entry, looked up): as above

As for `Cn1nnc2c(C(N)=O)ncn2c1=O` [TEMOZOLOMIDE], the inhibition of growth at 50 µM in [1] was 55%.
Regarding `CC[C@H](C)[C@H](NC(=O)C(=O)c1c(-c2ccccc2)[nH]c2ccccc12)C(=O)N[C@H](C(=O)OC)[C@@H](C)CC`, the Ki on Translocator protein was 1000 nM. Further, the inhibition result in data set [2] is “Dose-dependent effect”.
The matching figures for `COC(=O)[C@H](CC(C)C)NC(=O)[C@@H](NC(=O)C(=O)c1c(-c2ccccc2)[nH]c2ccccc12)C(C)C`: 365 nM and “Dose-dependent effect”.
Compound `COc1ccc(C2=NC(c3ccc(Cl)cc3)C(c3ccc(Cl)cc3)N2C(=O)N2CCNC(=O)C2)c(OC(C)C)c1` (centres undefined) returned a growth inhibition (GI) in the data set filed under Homo sapiens of 45%. For the same compound, the “growth inhibition (GI)” value with T98G is “inactive”. Also, the IC50 in [3] amounted to 6500 nM; in [4], 12600 nM.
Take `CCOC(=O)[C@H](Cc1ccccc1)NC(=O)[C@H](CC(C)C)NC(=O)C(=O)c1c(-c2ccccc2)[nH]c2ccccc12`: the growth inhibition (GI) in the data set filed under Homo sapiens was 65%. Further, the figures for the Activity entry in data set [5] and in data set [6] were “Toxic” and “Non-toxic”, respectively. Moreover, the “growth inhibition (GI)” value in the data set with T98G is “inactive”. This compound gave a Ki on Translocator protein of 430 nM. Further, the inhibition result in data set [2] is “Dose-dependent effect”. In addition, the IC50 is 2600 nM in [3] and 2100 nM in data set [4].
At Translocator protein, `CC[C@H](C)[C@H](NC(=O)[C@@H](NC(=O)C(=O)c1c(-c2ccccc2)[nH]c2ccccc12)C(C)C)C(=O)OC` came in with an inhibition constant (Ki) of 783 nM. Moreover, in data set [2], the inhibition entry is “Dose-dependent effect”.
